# Test results published in ChEMBL document CHEMBL4371095, “Triazole-Based Inhibitors of the Wnt/β-Catenin Signaling Pathway Improve Glucose and Lipid Metabolisms in Diet-Induced Obese Mice” (J Med Chem, 2019).
# Active and inactive are the calls of the source. No cut-off for these calls is given here.
# How the values were obtained:
# HEK293 [1] = experiment: Inhibition of Wnt (unknown origin)/FLAG-tagged human beta-catenin signaling expressed in HEK293 cells harboring TCF/LEF-responsive luciferase at 100 nM measured after 24 hrs by luciferase reporter gene assay; assay type: cell-based
# Procedure, shortened: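 HEK293 cells were transfected for 16 h with TOPFlash or FOPFlash, Renilla, and pcDNA3 wild-type or S33Y β-catenin. Compound was then added for a further 24 h. Firefly/Renilla dual-luciferase ratio was the read-out.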
# HEK293 [2] = experiment: Inhibition of Wnt/beta-catenin signaling (unknown origin) expressed in HEK293 cells harboring TCF/LEF-responsive luciferase assessed as luminescence at 20 nM measured after 24 hrs by luciferase reporter gene assay relative to control; assay type: cell-based; set-up: scale not given: the % may be the effect or the level left; settings: Homo sapiens
# Procedure, shortened: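 HEK293 cells carrying siRNA knockdown of GSK3β, Axin or CK1α (36 h transfection) were treated with or without 20 nM compound for 24 h. TCF/LEF reporter luminescence was read relative to control, mean ± S.D., n = 3.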
# HEK293 [3] = experiment: Inhibition of Wnt/beta-catenin signaling (unknown origin) expressed in Axin1 knock down HEK293 cells harboring TCF/LEF-responsive luciferase assessed as luminescence at 20 nM measured after 24 hrs by luciferase reporter gene assay relative to control; assay type: cell-based; set-up: scale not given: the % may be the effect or the level left; settings: Homo sapiens
# Procedure, shortened: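 HEK293 cells were transfected with siRNA against GSK3β, Axin or CK1α using RNAiMAX for 36 h. Cells were then treated with or without compound at 20 nM for 24 h, and TCF/LEF luciferase reporter activity was read.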
# [4] = biological target: Casein kinase I isoform alpha (Homo sapiens) (UniProt P48729); experiment: Binding affinity to CK1alpha (unknown origin) by SPR analysis
# [5] = biological target: Glycogen synthase kinase-3 beta (Homo sapiens, UniProt P49841); experiment: Binding affinity to recombinant full length human N-terminal GST-tagged GSK3beta expressed in sf9 cells by SPR analysis
# Procedure, shortened: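 Recombinant GST-tagged human GSK3β. Binding was measured by surface plasmon resonance at a biosensor core facility, and K_D was determined.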
# [6] = Inhibition of Wnt/beta-catenin signaling (unknown origin) expressed in HEK293 cells harboring GSK3B siRNA after 24 hrs by luciferase reporter gene assay; assay type: cell-based; settings: Homo sapiens, HEK293, 24 h
# SW480 = experiment: Inhibition of Wnt/beta-catenin signaling in human SW480 cells harboring APC mutant at 50 nM after 24 hrs by luciferase reporter gene assay; assay type: cell-based
# Axin-1 (Homo sapiens) = Axin-1 (Homo sapiens) (UniProt O15169); experiment: Stabilization of Axin1 in human HuH7 cells assessed as decrease in lipid accumulation at 5 uM after 36 hrs by nile red staining based fluorescence microscopic method; assay type: cell-based
# Procedure, shortened: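 Huh7 cells on collagen I-coated coverslips were treated with 5 μM compound for 36 h, then with 200 μM sodium oleate for a further 12–16 h. Cells were stained with 1 μM Nile red in HBSS for 10 min at 37 °C in the dark and imaged by fluorescence microscopy at 552/636 nm.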
# Mus musculus [7] = species: Mus musculus; experiment: Inhibition of Wnt/beta-catenin/Axin signaling in mouse hepatocytes assessed as decrease in PEPCK mRNA level at 5 uM by qPCR analysis; assay type: cell-based
# Procedure, shortened: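 Normal mouse hepatocytes were treated with 5 μM compound, and lipogenic and gluconeogenic gene mRNA was measured by qPCR; mean ± S.D. of triplicates.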
# [8] = Cmax in mouse at 10 mg/kg, po administered as single dose by LC-MS analysis; assay type: ADME, organism-based; set-up: dose 10 mg/kg, route oral; settings: in vivo
# Procedure, shortened: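 Compound was dissolved at 1 mg/ml in 10% Kolliphor EL and 10% polyethylene glycol in saline. Ten mice were split into intravenous and oral groups and given a single 10 mg/kg dose. Tail-vein blood was sampled at several time points and analysed by LC/MS/MS.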
# Mus musculus [9] = experiment: Antidiabetic activity in high fat diet fed C57BL/6J mouse assessed as improvement in glucose tolerance at 40 mg/kg, ip administered every 2 days for 11 weeks followed by glucose-challenge and measured up to 120 mins by IPGTT; assay type: functional, organism-based
# Procedure, shortened: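 Male mice, 8 weeks old, fed a 45% kcal fat diet for 6 weeks, then dosed i.p. every 2 days in corn oil vehicle alongside the continued diet. IPGTT was done before and at the end of treatment: 6–8 h fast, then glucose 2 g/kg i.p. in saline. Tail-vein blood glucose was read by glucometer over time, and AUC was derived; mean ± SEM, n = 5 per group.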
# Mus musculus [10] = experiment: Decrease in hepatic CycD1 mRNA level in high fat diet fed C57BL/6J mouse at 40 mg/kg, ip administered every 2 days for 11 weeks by qPCR analysis; assay type: functional, organism-based
# Procedure, shortened: (§1)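 Male mice, 8 weeks old, fed a 45% kcal fat diet for 6 weeks, then dosed i.p. every 2 days in corn oil vehicle for 11 weeks. Liver mRNA of the indicated genes was quantified at sacrifice; mean ± SEM, n = 5 per group.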
# Mus musculus [11] = experiment: Decrease in hepatic Glp1 mRNA level in high fat diet fed C57BL/6J mouse at 40 mg/kg, ip administered every 2 days for 11 weeks by qPCR analysis; assay type: functional, organism-based; procedure, shortened: as §1
# Mus musculus [12] = experiment: Decrease in hepatic […] mRNA level in high fat diet fed C57BL/6J mouse at 40 mg/kg, ip administered every 2 days for 11 weeks by qPCR analysis; assay type: functional, organism-based; procedure, shortened: as §1
# Mus musculus [13] = experiment: Effect on hepatic GCK mRNA level in normal chow diet fed C57BL/6J mouse at 40 mg/kg, ip administered every 2 days for 11 weeks by qPCR analysis; assay type: ADME, organism-based; settings: in vivo
# Procedure, shortened: (§2)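 Male mice, 8 weeks old, kept on normal chow throughout and dosed i.p. every 2 days in corn oil vehicle for 11 weeks. Body weight gain, liver/body weight ratio, and liver mRNA of the indicated genes were measured at sacrifice; mean ± SEM, n = 5 per group where stated.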
# Mus musculus [14] = experiment: Effect on hepatic SREBP1 mRNA level in normal chow diet fed C57BL/6J mouse at 40 mg/kg, ip administered every 2 days for 11 weeks by qPCR analysis; assay type: ADME, organism-based; settings: in vivo; procedure, shortened: as §2
# Mus musculus [15] = experiment: Effect on hepatic ACOT4 mRNA level in normal chow diet fed C57BL/6J mouse at 40 mg/kg, ip administered every 2 days for 11 weeks by qPCR analysis; assay type: ADME, organism-based; settings: in vivo; procedure, shortened: as §2
# Mus musculus [16] = experiment: Effect on body weight gain in normal chow diet fed C57BL/6J mouse at 40 mg/kg, ip administered every 2 days for 11 weeks; assay type: ADME, organism-based; settings: in vivo; procedure, shortened: as §2
# Mus musculus [17] = experiment: Effect on liver weight adjusted by body weight gain in normal chow diet fed C57BL/6J mouse at 40 mg/kg, ip administered every 2 days for 11 weeks; assay type: ADME, organism-based; settings: in vivo; procedure, shortened: as §2
# [18] = Toxicity in high fat diet fed C57BL/6J mouse assessed as serum creatinine level at 40 mg/kg, ip administered every 2 days for 11 weeks by Jaffe's reaction analysis (reference value: 0.3 +/- 0.02 mg/dl); assay type: organism-based; settings: in vivo
# [19] = Toxicity in high fat diet fed C57BL/6J mouse assessed as serum BUN level at 40 mg/kg, ip administered every 2 days for 11 weeks (reference value: 17.3 +/- 0.5 mg/dl); assay type: organism-based; settings: in vivo
# [20] = Toxicity in high fat diet fed C57BL/6J mouse assessed as serum uric acid level at 40 mg/kg, ip administered every 2 days for 11 weeks (reference value: 6.3 +/- 0.5 mg/dl); assay type: organism-based; settings: in vivo
# [21] = Toxicity in normal chow diet fed C57BL/6J mouse assessed as serum ALT level at 40 mg/kg, ip administered every 2 days for 11 weeks (reference value: 20 +/- 5.1 U/L); assay type: organism-based; settings: in vivo
# [22] = Toxicity in normal chow diet fed C57BL/6J mouse assessed as serum uric acid level at 40 mg/kg, ip administered every 2 days for 11 weeks (reference value: 4 +/- 0.2 mg/dl); assay type: organism-based; settings: in vivo
# Sequence of Axin-1 (Homo sapiens) (O15169 whole entry): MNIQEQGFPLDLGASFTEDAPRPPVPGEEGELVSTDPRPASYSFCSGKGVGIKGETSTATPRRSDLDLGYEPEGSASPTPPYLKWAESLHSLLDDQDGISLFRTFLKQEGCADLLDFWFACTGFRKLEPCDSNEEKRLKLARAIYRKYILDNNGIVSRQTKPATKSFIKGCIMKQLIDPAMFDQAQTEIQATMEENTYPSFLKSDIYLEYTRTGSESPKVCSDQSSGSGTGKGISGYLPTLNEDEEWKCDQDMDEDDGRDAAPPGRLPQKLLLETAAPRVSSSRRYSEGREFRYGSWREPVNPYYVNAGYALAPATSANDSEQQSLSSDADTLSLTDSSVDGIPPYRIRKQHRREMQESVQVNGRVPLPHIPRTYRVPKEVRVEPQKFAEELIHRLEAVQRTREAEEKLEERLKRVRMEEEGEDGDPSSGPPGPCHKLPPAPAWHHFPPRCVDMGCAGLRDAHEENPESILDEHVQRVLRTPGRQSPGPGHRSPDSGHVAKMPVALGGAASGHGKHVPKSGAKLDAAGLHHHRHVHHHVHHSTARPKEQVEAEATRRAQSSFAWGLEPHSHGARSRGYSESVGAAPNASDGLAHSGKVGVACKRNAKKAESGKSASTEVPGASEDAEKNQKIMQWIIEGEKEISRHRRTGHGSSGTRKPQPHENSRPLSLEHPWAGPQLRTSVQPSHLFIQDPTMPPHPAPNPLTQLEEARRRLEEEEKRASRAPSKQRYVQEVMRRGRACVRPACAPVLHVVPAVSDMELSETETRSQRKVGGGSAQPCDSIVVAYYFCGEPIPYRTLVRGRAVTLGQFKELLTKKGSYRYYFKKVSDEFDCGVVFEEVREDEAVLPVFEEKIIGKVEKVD
# Sequence of Casein kinase I isoform alpha (Homo sapiens) (P48729 2-337 limits assumed): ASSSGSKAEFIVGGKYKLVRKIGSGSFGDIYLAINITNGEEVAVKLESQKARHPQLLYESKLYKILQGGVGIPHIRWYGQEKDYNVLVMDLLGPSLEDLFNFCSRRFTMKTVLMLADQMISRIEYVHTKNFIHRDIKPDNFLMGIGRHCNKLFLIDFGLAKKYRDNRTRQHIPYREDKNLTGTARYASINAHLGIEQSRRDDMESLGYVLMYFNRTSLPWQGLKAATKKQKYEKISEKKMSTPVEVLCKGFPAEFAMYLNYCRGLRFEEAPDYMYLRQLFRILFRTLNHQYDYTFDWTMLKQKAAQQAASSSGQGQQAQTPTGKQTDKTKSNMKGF
# Sequence of Glycogen synthase kinase-3 beta (P49841 whole entry): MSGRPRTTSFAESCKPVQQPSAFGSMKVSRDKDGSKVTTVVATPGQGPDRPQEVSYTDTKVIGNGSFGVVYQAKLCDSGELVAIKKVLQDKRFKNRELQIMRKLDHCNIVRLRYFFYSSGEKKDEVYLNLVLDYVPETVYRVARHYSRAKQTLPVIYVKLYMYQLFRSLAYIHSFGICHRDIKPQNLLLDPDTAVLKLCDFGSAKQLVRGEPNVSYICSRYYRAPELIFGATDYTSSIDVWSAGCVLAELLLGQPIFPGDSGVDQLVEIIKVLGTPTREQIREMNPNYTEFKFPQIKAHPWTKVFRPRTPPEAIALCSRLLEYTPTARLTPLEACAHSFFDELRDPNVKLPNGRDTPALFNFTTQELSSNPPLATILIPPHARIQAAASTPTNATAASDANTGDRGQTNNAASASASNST
compound,measurement,setting,value
Cc1ccccc1-n1nnc(C(=O)Nc2ccc3ccccc3n2)c1C,inhibition,HEK293 [1],Active
same,Activity,HEK293 [2],40%
same,Activity,HEK293 [3],41%
same,Activity,[4],inactive
same,Kd,[5],4.3 µM
same,IC50,[6],34 nM
same,inhibition,SW480,Active
same,Activity,Axin-1 (Homo sapiens),Active
same,inhibition,Mus musculus [7],Active
same,Cmax,[8],2200 ng/mL
same,Activity,Mus musculus [9],Active
same,Activity,Mus musculus [10],Active
same,Activity,Mus musculus [11],Active
same,Activity,Mus musculus [12],Active
same,Activity,Mus musculus [13],Non-Toxic
same,Activity,Mus musculus [14],Non-Toxic
same,Activity,Mus musculus [15],Non-Toxic
same,Activity,Mus musculus [16],Non-Toxic
same,Activity,Mus musculus [17],Non-Toxic
same,Activity,[18],0.2 mg/dL
same,Activity,[19],14.8 mg/dL
same,Activity,[20],4.8 mg/dL
same,Activity,[21],12.8 U/L
same,Activity,[22],3.8 mg/dL
